Laboratory results: paper PMC2612038 (Journal of molecular biology, 2008)
“Also recorded” adds a separate entry of the source. Where two headings read alike, the source gives them in different places. One block for each molecule: values may come before it.

Experiments:
[1] = test system: Arf-null NIH 3T3 mouse fibroblasts; experiment: BrdU incorporation / cell cycle arrest assay after nuclear micro-injection; assay type: cell-based; conditions: peptide 2–4 mg/ml, BrdU 10 μM, 8 hours, 3 independent experiments
Solubility = assay type: physicochemical; conditions: co-assemblies with Hdm2-ABD
15N-Hdm2-ABD [2] = experiment: 2D 1H-15N HSQC NMR of 15N-Hdm2-ABD with Arf peptide; assay type: binding, human
How it was run: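 15N-Hdm2-ABD was expressed in E. coli in MOPS minimal medium with 15NH4Cl and purified. […] Combined shift perturbation: Δδ1H/15N = [(Δδ1HN)² + 0.0289·(Δδ15NH)²]^1/2, each difference taken as bound minus free.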

Mdm2 [3] = experiment: Nucleolar co-localization with endogenous Mdm2 after nuclear micro-injection; assay type: cell-based, mouse; conditions: for cells with co-localization with Mdm2 in nucleoli: 0.5 mg/mL TR-A1-mini injected into nuclei, 4 hour recovery, anti-mdm2 2A10
Structure in isolation = assay type: physicochemical; conditions: for structure in isolation: absence of oppositely charged partner
How it was run: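 Uniformly 13C/15N-labelled Hdm2-ABD (2 mM) was studied in 10 mM sodium phosphate, 10 mM NaCl, 0.01% azide, 6% D2O, pH 6.0, 25 °C. Backbone assignments came from HSQC, CT-HNCA, CT-HN(CO)CA, HNCACB and CBCA(CO)NH spectra, and side chains from C(CO)NH- and H(CCO)NH-TOCSY. 1H was referenced to external TSP, with 13C/15N referenced indirectly.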

[4] = test system: Hdm2-ABD lacking the H1 and/or H2 segments; experiment: CD co-assembly of A1-mini with Hdm2-ABD lacking H1 and/or H2 segments; assay type: binding, human; conditions: deletion of the H1 and/or H2 segments (Suppl. Fig. 1)
[5] = Sedimentation velocity AUC of the isolated polypeptide; assay type: physicochemical
How it was run: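 Sedimentation velocity was run at 50,000 rpm and 20 °C, with Rayleigh interference scans every 1 min. Samples were dialysed into 10 mM sodium phosphate pH 6.0 with 10 mM NaCl (150 mM for high ionic strength), and the dialysate was the reference. Analysis used c(s) with maximum-entropy regularisation (p = 0.7, n = 100), with s from main-peak integration and weight-average f/f0. c(M) came from c(s). c(s, f/f0) used an f/f0 grid of 1.2–2.2 and s of 0.1–5 S.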

[6] = cited from earlier work
[7] = cited from earlier work; remark: listed apart in the source
[8] = Pulsed magnetic field gradient/diffusion NMR of free Hdm2-ABD; assay type: physicochemical; conditions: 1 mM 15N-Hdm2-ABD, 10 mM sodium phosphate, 10 mM NaCl, pH 6; dioxane standard
How it was run: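 Diffusion was recorded at 600 MHz on 1 mM 15N-Hdm2-ABD in 10 mM sodium phosphate, 10 mM NaCl, pH 6. A 15N-filtered BPP-MAXY-D sequence gave 1D spectra across gradient strengths of 1–60 G cm−1. Dioxane served as internal standard to normalise for solution conditions. Equivalent unfolded chain length was estimated from Rh = (2.21 ± 1.07)N^(0.57 ± 0.02).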

[9] = test system: nucleoli of Arf-null NIH 3T3 mouse fibroblasts; experiment: Nucleolar localization after nuclear micro-injection; assay type: cell-based; conditions: 0.5 mg/mL TR-A1-mini injected into nuclei; 33/42 cells; 4 hour recovery
15N-Hdm2-ABD [10] = conditions: 3 equivalents; cited from earlier work
Hdm2-ABD = Hdm2-ABD (Homo sapiens, UniProt Q00987); conditions: cited from earlier work
Hdm2-ABD, sequence (Q00987 210-304): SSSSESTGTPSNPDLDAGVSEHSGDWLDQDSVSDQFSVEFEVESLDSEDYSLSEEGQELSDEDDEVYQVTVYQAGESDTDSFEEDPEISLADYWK

Mdm2 [11] = conditions: cited from earlier work
mouse fibroblasts = conditions: cited from earlier work
[12] = test system: 15-residue peptide containing the H1 segment of Hdm2; conditions: cited from earlier work
[13] = biological target: Arf-binding domain of Hdm2 (Hdm2-ABD), residues 210-304 (human, UniProt Q00987 210-304); experiment: circular dichroism
Arf-binding domain of Hdm2 (Hdm2-ABD), residues 210-304, sequence (Q00987 210-304): as above

[14] = 0.5 mM, 20 °C, 10 mM sodium phosphate pH 6.0, 10 mM NaCl, c(s) model

- solubility of peptide/Hdm2-ABD co-assemblies (Solubility): > 1000 µM
- structure in isolation (Structure in isolation): intrinsically unstructured
- sedimentation state, isolated ([5]; AUC, data not shown): sedimented as a monomer
Molecule: CC(C)C[C@H](NC(=O)[C@H](Cc1ccccc1)NC(=O)[C@H](CCCNC(=N)N)NC(=O)[C@H](CCCNC(=N)N)NC(=O)CN)C(=O)N[C@H](C(=O)N[C@H](C(=O)N[C@H](C(=O)N[C@@H](CCCNC(=N)N)C(=O)O)C(C)C)[C@@H](C)O)C(C)C [A1-mini]
- inhibition of BrdU incorporation / cell cycle arrest [1]: did not cause cell cycle arrest; also recorded: No significant differences in the percentage of cells undergoing DNA replication
- Δδ13Cα, 1H-1H NOE and heteronuclear NOE differences of 15N-Hdm2-ABD (15N-Hdm2-ABD [2]; absence vs presence of A1-mini, data not shown): significant differences in these parameters were not detected
- 1H-15N HSQC resonance intensities of 15N-Hdm2-ABD (15N-Hdm2-ABD [2]; in presence of four-fold molar excess A1-mini (Suppl. Fig. 5B)): significant reduction in the intensity; also recorded: reduced significantly
- cells with co-localization with Mdm2 in nucleoli (Mdm2 [3]): 7%
- co-assembly with Hdm2-ABD deletion variants [4]: complete abrogation of co-assembly

Molecule: (AEAEAKAK)2
- self-assembly [6]: self-assembled into β-strand-rich structures with fibrilar characteristics

Molecule: Hdm2-ABD: Hdm2 domain spanning residues 210-304 (Arf-binding domain)
- structure in isolation [7]: intrinsically unstructured in isolation
- structure in isolation (Structure in isolation): intrinsically unstructured
- secondary 13Cα chemical shift values (Δδ13Cα) (Structure in isolation; free Hdm2-ABD, pH 6.0, 25 °C (Suppl. Fig. 7B)): close to zero
- radius of hydration (Rh), free [8]: 25.7 Å
- frictional ratio (f/f0), isolated [5, 14]: 2.18
- sedimentation coefficient (s), isolated [5, 14]: 1.0 S
- molecular mass by AUC, isolated ([5]; 0.5 mM, 20 °C, pH 6.0, 10 mM NaCl): ~ 10,900 Da

Molecule: N-CGGGGGRRFLVTVR-C [TR-A1-mini]
- inhibition of BrdU incorporation / cell cycle arrest [1]: did not inhibit the incorporation of bromo-deoxyuridine (BrdU) into DNA
- injected cells with nucleolar localization [9]: 79%
- cells with co-localization with Mdm2 in nucleoli (Mdm2 [3]): 7%
- cells with nucleoplasmic Mdm2 and nucleolar TR-A1-mini localization (Mdm2 [3]; Fig. 5, nuclear injection): 93%

Molecule: mArf-N37: 37-residue intrinsically unstructured N-terminal fragment of p19^Arf (MGRRFLVTVRIQRAGRPLQERVFLVKFVRSRRPRTAS; UniProt Q64364 1-37, looked up, fragment)
- structure in isolation [7]: intrinsically unstructured in isolation
- effect on 15N-Hdm2-ABD resonances (15N-Hdm2-ABD [10]): broaden beyond detection
- Hdm2-ABD concentration at which complete conversion to β-strand occurs (Hdm2-ABD; 1 molar equivalent of peptide): ≥ 10 µM
- binding to Mdm2 (Mdm2 [11]): bound to Mdm2
- co-assembly with Mdm2 in nucleoli (Mdm2 [11]; in cells): co-assembled specifically with Mdm2 in nucleoli
- cell cycle arrest (mouse fibroblasts): exhibited cell cycle arrest activity in vivo
- p53-dependent cell cycle arrest (mouse fibroblasts; mouse fibroblasts): caused p53-dependent cell cycle arrest in mouse fibroblasts

Molecule: residues 1-15 of p14^Arf: peptide corresponding to residues 1-15 of p14^Arf (MVRRFLVTLRIRRAC; UniProt Q8N726 1-15, looked up, fragment)
- irreversible assembly into bi-molecular oligomers with Hdm2-ABD (Hdm2-ABD): irreversibly assembled into bi-molecular oligomers
- assembly with 15-residue H1 peptide of Hdm2 [12]: irreversibly assembled into bi-molecular oligomers

Molecule: residues 1-15 of p19^Arf: peptide from the N-terminus of p19^Arf spanning residues 1-15 (MGRRFLVTVRIQRAG; UniProt Q64364 1-15, looked up, fragment)
- binding to Hdm2-ABD (Hdm2-ABD): bound to Hdm2-ABD

- Kd [13]: ~200 µM
Molecule: GRRFLVTVR [A1-mini, peptide of residues 2-10 of mouse Arf (p19Arf)]
